pEC50: −log10 of the molar value. The source made the active and inactive calls. The calls are words filed in the database; no cut-off is given here.
Key:
[1] = organism: Homo sapiens; experiment: Inhibition of human recombinant NAE assessed as inhibition of NEDD8-UbcH12 complex formation at 0.001 to 10 uM after 1.5 hrs by Western blot analysis
Summary of the method: (§1)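 Cell-free gel assay. Purified human recombinant E1 incubated with its matching Ub/Ubl and E2 in 50 mM HEPES pH 7.4, 5 mM MgCl2, 1–20 μM ATP. Inhibitor at 0, 0.001, 0.01, 0.1, 1 or 10 μM, 1.5 h at room temperature. Products resolved by SDS-PAGE, immunoblotted and detected by ECL; densitometry used for semiquantitation.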

[2] = organism: Homo sapiens; experiment: Inhibition of human recombinant UAE assessed as inhibition of UbcH6-Ub complex formation at 0.001 to 10 uM after 1.5 hrs by Western blot analysis; summary of the method: as §1
[3] = target: SUMO-activating enzyme (Homo sapiens) (UniProt Q9UBE0+Q9UBT2); experiment: Inhibition of human recombinant SAE1/2 assessed as inhibition of SUMO1-UbcH9 complex formation at 0.001 to 10 uM after 1.5 hrs by Western blot analysis; type: protein-complex assay; summary of the method: as §1
[4] = target: Ubiquitin-like modifier-activating enzyme 5 (Homo sapiens) (UniProt Q9GZZ9); experiment: Inhibition of human recombinant UBA5 assessed as inhibition of […]-UFM1 complex formation at 10 uM after 1.5 hrs by Western blot analysis; summary of the method: as §1
Ubiquitin-like modifier-activating enzyme 5 (Homo sapiens), sequence (Q9GZZ9 whole entry): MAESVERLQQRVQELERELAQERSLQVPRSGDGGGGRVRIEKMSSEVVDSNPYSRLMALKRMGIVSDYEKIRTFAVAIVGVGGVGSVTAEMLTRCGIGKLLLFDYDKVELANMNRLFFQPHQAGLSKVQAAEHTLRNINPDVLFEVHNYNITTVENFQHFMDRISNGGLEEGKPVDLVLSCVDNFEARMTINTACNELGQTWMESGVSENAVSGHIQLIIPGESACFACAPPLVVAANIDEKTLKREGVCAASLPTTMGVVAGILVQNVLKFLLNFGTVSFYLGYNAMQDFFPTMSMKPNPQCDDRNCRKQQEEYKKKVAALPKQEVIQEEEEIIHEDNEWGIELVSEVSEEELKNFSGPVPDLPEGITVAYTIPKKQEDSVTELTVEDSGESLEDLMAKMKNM

[5] = target: T1, NEDD8-activating enzyme E1 catalytic subunit (Homo sapiens) (UniProt Q8TBC4); experiment: Inhibition of UBA3-mediated NEDD8 activation at […] after 1.5 hrs by Western blot analysis
T1 sequence (whole entry): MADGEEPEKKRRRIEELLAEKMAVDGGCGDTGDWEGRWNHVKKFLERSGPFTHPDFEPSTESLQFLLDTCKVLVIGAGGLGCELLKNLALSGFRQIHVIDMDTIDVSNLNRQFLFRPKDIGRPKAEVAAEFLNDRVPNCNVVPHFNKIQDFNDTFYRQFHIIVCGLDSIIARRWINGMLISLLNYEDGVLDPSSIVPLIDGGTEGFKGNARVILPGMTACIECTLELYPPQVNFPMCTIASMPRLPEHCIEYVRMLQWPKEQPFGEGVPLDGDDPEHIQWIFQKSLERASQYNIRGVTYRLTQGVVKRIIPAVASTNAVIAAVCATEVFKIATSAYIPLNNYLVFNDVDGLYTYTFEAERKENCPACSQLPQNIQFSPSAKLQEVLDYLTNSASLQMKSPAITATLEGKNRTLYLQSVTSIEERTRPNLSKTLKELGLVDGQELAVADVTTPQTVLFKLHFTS

[6] = target: T2, NEDD8-activating enzyme E1 regulatory subunit (Homo sapiens) (UniProt Q13564); experiment: Inhibition of APPBP1-mediated NEDD8 activation at […] after 1.5 hrs by Western blot analysis
T2 sequence (whole entry): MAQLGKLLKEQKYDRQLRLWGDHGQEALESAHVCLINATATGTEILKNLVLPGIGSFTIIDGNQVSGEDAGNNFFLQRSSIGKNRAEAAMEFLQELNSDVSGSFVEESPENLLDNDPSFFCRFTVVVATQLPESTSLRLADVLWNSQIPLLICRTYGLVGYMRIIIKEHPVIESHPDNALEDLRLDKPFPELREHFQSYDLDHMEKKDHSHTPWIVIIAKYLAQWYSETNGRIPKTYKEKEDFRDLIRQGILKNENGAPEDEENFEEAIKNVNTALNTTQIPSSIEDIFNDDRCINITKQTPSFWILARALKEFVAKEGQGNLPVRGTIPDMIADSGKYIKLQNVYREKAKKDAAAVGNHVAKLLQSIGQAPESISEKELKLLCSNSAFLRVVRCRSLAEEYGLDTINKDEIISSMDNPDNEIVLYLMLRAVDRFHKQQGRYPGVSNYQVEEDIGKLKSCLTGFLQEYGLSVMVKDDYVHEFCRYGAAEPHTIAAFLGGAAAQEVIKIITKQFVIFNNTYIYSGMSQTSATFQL

[7] = tested on: K562; experiment: Antiproliferative activity against human K562 cells after 72 hrs by CellTiter-Glo assay; type: functional, cell-based; settings: K562, 72 h
Summary of the method: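 K562 leukemia cells exposed to increasing concentrations for 72 h; growth and viability read by CellTiter-Glo luminescence.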

`NS(=O)(=O)OC[C@H]1O[C@@H](n2cnc3c(N[C@H]4CCc5ccccc54)ncnc32)[C@H](O)[C@@H]1O` was tested, and the inhibition [1] was “Active”, the inhibition [2] was “Active” and the inhibition [3] was “Active”. For the same molecule, the inhibition [4] was “inactive”, the inhibition [5] was “Active” and the inhibition [6] was “Active”. For the same molecule, the pEC50 [7] was 6.90.

Source: ChEMBL document CHEMBL2016531, “Identification of NAE Inhibitors Exhibiting Potent Activity in Leukemia Cells: Exploring the Structural Determinants of NAE Specificity” (ACS Med Chem Lett, 2011)
